This note sets out measurements from ChEMBL document CHEMBL1944511, “Bakuchiol derivatives as novel and potent cytotoxic agents: a report” (Eur J Med Chem, 2012).

What all share (assay type): functional
One test relates to MCF7. In words: Growth inhibition of human MCF7 cells at 50 uM after 48 hrs by sulpharhodamine B assay. To be noted: MCF7, 48 h, read-out: GI. A digest of the protocol: (§1)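 This is the SRB protein-stain assay on adherent cells in RPMI-1640/MEM with 10% FCS. Each compound in DMSO (vehicle <0.2%) was applied at a single fixed concentration for 48 h. Cells were fixed with TCA and stained with SRB, and the dye was solubilised in Tris and read at 570/620 nm. Percent growth inhibition is relative to vehicle-treated controls, reported as mean ± SD of three experiments run in triplicate.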

For the next test, the system named is A549. In words: Growth inhibition of human A549 cells at 50 uM after 48 hrs by sulpharhodamine B assay. To be noted: A549, 48 h, read-out: GI. A digest of the protocol: as §1
The next test concerns PC-3. Kind of test: Growth inhibition of human PC3 cells at 50 uM after 48 hrs by sulpharhodamine B assay. To be noted: PC-3, 48 h, read-out: GI. A digest of the protocol: (§2)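 Cells grown in RPMI-1640/MEM with 10% FCS, penicillin/streptomycin, 37 °C, 5% CO2. Seeded in 96-well plates, allowed to adhere overnight, then exposed 48 h to analogs in DMSO (vehicle <0.2% in controls). TCA-fixed, stained with 0.4% SRB in 1% acetic acid, dye solubilized in 10 mM Tris base, OD 570 nm (ref 620 nm). Mean ± SD of three experiments run in triplicate.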

A further test has as its system OVCAR-5. In words: Growth inhibition of human OVCAR5 cells at 50 uM after 48 hrs by sulpharhodamine B assay. To be noted: OVCAR-5, 48 h, read-out: GI. Put shortly:
as §1

In another test the test system is IMR-32. In words: Growth inhibition of human IMR32 cells at 50 uM after 48 hrs by sulpharhodamine B assay. As to conditions: IMR-32, 48 h, read-out: GI. Put shortly: as §1
Another test relates to HeLa. In words: Growth inhibition of human HeLa cells at 50 uM after 48 hrs by sulpharhodamine B assay. To be noted: read-out: GI. A digest of the protocol: as §1
The test system of the next test is THP-1. In words: Growth inhibition of human THP1 cells at 50 uM after 48 hrs by sulpharhodamine B assay. To be noted: THP-1, 48 h, read-out: GI. A digest of the protocol: as §2

The structures appear in SMILES notation.

On to `COc1ccc(/C=C/[C@@](C)(/C=C/c2ccc(O)cc2)CCC=C(C)C)cc1`, for which the inhibition of growth at 50 µM in the test on MCF7 was 55%; in the test with A549, 40%; with PC-3 it was 50%; in the test with OVCAR-5 it was 20%; in the test with IMR-32, 6%; in the test on HeLa it was 20%. For the same molecule, the inhibition of growth at 50 µM in the test on THP-1 is 52%.

Take `CC(C)=CCC[C@](C)(/C=C/c1ccc(O)cc1)/C=C/c1ccc(F)cc1`: the inhibition of growth at 50 µM was 28% in the test with MCF7; 31% with A549; 33% with PC-3; 29% in the test on OVCAR-5; 37% with IMR-32; 43% with HeLa. Besides, in the test on THP-1, the inhibition of growth at 50 µM is 60%.

For the molecule `COc1ccc(/C=C/C(C)(/C=C/c2ccc(OC)cc2)CCC=C(C)C)cc1`, the inhibition of growth at 50 µM was found to be 13% in the test with MCF7; 15% in the test on A549; 29% in the test on PC-3; 25% with OVCAR-5; 27% in the test on IMR-32; 11% in the test with HeLa. Besides, the inhibition of growth at 50 µM with THP-1 was found to be 62%.

With `COc1ccc(/C=C/[C@@](C)(/C=C/c2ccc(O)cc2)CCC=C(C)C)cc1C=O`, the inhibition of growth at 50 µM in the test with MCF7 stood at 36%; in the test with A549 it was 32%; in the test with PC-3, 34%; with OVCAR-5, 33%; in the test with IMR-32, 35%; in the test with HeLa, 31%. Further, in the test with THP-1, the inhibition of growth at 50 µM turned out to be 45%.

Regarding `C=C[C@@](C)(/C=C/c1ccc(OC(=O)CCCC)cc1)CCC=C(C)C`, the inhibition of growth at 50 µM with MCF7 is 25%; with A549 it was 38%; in the test with PC-3, 42%; in the test with OVCAR-5 it was 3%; with IMR-32, 21%; in the test on HeLa, 23%. Further, the inhibition of growth at 50 µM in the test with THP-1 turned out to be 15%.

`CCCOc1ccc(/C=C/[C@@](C)(/C=C/c2ccc(O)cc2)CCC=C(C)C)cc1Cl`: the inhibition of growth at 50 µM was 47% in the test on MCF7; 5% in the test with A549; 7% in the test with PC-3; 12% with OVCAR-5; 8% in the test with IMR-32; 4% with HeLa. For the same molecule, the inhibition of growth at 50 µM with THP-1 turned out to be 20%.

Take `COc1ccc(/C=C/[C@@](C)(/C=C/c2ccc(O)cc2)CCC=C(C)C)cc1CO`: the inhibition of growth at 50 µM in the test with MCF7 is 42%; with A549 it was 41%; in the test on PC-3, 39%; in the test on OVCAR-5 it was 38%; in the test on IMR-32, 34%; in the test on HeLa it was 36%. Besides, the inhibition of growth at 50 µM with THP-1 stood at 58%.

Take `CC[C@](C)(CCCC(C)C)CCc1cc(Br)c(O)c(Br)c1`: the inhibition of growth at 50 µM is 42% in the test on MCF7; 40% with A549; 50% in the test on PC-3; 8% in the test on OVCAR-5; 21% in the test with IMR-32; 42% in the test with HeLa. Moreover, the inhibition of growth at 50 µM in the test with THP-1 was 51%.

Take `C=C[C@@](C)(/C=C/c1ccc(O)cc1)CCC1OC1(C)C` (stereo partly specified): the inhibition of growth at 50 µM in the test on MCF7 came out at 33%; with A549, 44%; in the test on PC-3, 46%; in the test on OVCAR-5, 12%; in the test with IMR-32 it was 59%; in the test on HeLa it was 32%. Moreover, the inhibition of growth at 50 µM in the test on THP-1 turned out to be 52%.

With `C=C[C@@](C)(/C=C/c1ccc(OC(=O)CCCCC)cc1)CCC=C(C)C`, the inhibition of growth at 50 µM in the test with MCF7 was found to be 18%; in the test with A549, 58%; in the test on PC-3 it was 28%; in the test on OVCAR-5, 13%; with IMR-32, 19%; in the test on HeLa, 50%. Further, the inhibition of growth at 50 µM in the test on THP-1 came out at 54%.

For `C=C[C@@](C)(/C=C/c1ccc(OC(=O)CCC)cc1)CCC=C(C)C`, the inhibition of growth at 50 µM with MCF7 is 20%; in the test on A549, 50%; in the test on PC-3, 38%; in the test on OVCAR-5 it was 41%; in the test on IMR-32 it was 54%; with HeLa, 36%. For the same molecule, in the test on THP-1, the inhibition of growth at 50 µM is 54%.

With `COc1ccccc1/C=C/[C@@](C)(/C=C/c1ccc(O)cc1)CCC=C(C)C`, the inhibition of growth at 50 µM came to 42% in the test with MCF7; 10% with A549; 46% in the test with PC-3; 38% in the test on OVCAR-5; 68% with IMR-32; 50% in the test on HeLa. In the test on THP-1, the inhibition of growth at 50 µM stood at 62%.

For `CC(C)=CCCC(C)(/C=C/c1ccc(O)cc1)/C=C/c1ccc(O)cc1`, the inhibition of growth at 50 µM is 31% in the test with MCF7; 33% with A549; 32% in the test with PC-3; 33% with OVCAR-5; 30% in the test with IMR-32; 32% in the test with HeLa. Moreover, in the test on THP-1, the inhibition of growth at 50 µM was 66%.

For `C=C[C@@](C)(/C=C/c1ccc(O)c(N)c1)CCC=C(C)C`, the inhibition of growth at 50 µM with MCF7 amounted to 17%; with A549, 41%; in the test with PC-3 it was 28%; in the test on OVCAR-5, 33%; with IMR-32, 39%; in the test on HeLa, 48%. For the same molecule, in the test on THP-1, the inhibition of growth at 50 µM was 48%.

In the case of `C=C[C@@](C)(/C=C/c1ccc(OC(=O)CC)cc1)CCC=C(C)C`, the inhibition of growth at 50 µM is 23% with MCF7; 42% in the test with A549; 54% with PC-3; 52% in the test with OVCAR-5; 63% with IMR-32; 48% with HeLa. Also, the inhibition of growth at 50 µM with THP-1 is 60%.

In the case of `C=C[C@@](C)(/C=C/c1ccc(O)cc1)CC/C=C(/C)C=O`, the inhibition of growth at 50 µM in the test on MCF7 amounted to 12%; with A549, 35%; in the test with PC-3, 51%; in the test with OVCAR-5, 22%; in the test with IMR-32, 53%; in the test on HeLa, 40%. Further, in the test on THP-1, the inhibition of growth at 50 µM stood at 54%.

Regarding `C=C[C@@](C)(/C=C/c1ccc(O)c([N+](=O)[O-])c1)CCC=C(C)C`, the inhibition of growth at 50 µM with MCF7 was determined as 49%; in the test on A549, 52%; in the test with PC-3, 52%; in the test on OVCAR-5, 55%; in the test with IMR-32 it was 50%; in the test with HeLa it was 49%. The inhibition of growth at 50 µM in the test on THP-1 came to 55%.

`CC[C@](C)(CCCC(C)C)CCc1ccc(O)cc1`: the inhibition of growth at 50 µM is 46% in the test with MCF7; 49% in the test with A549; 40% in the test on PC-3; 43% with OVCAR-5; 53% in the test with IMR-32; 42% with HeLa. The inhibition of growth at 50 µM with THP-1 turned out to be 58%.
